Reference: PubChem BioAssay AID1800 (The Scripps Research Institute Molecular Screening Center, 2009)
About 1,600 (0.55%) of roughly 290,000 compounds were called active. Shown is part of a subset that was picked to be rich in actives. Unmarked numbers belong to inactive results.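 Rule for the calls: active = inhibition above the mean of all tested compounds plus 3 SD, set per campaign (cut at about 35% in these data); inactive = the rest.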

test system: Hepatitis C virus NS3 helicase; assay: HCV NS3 DNA unwinding blockers – biochemical, Cy5 molecular beacon fluorescence, primary screen (AID 1800); conditions: at 10.9 µM, hits give high values;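 note: 0% = DMSO wells and 100% = thioflavine S control wells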
Summary of the method: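 Assay system: hepatitis C virus NS3 helicase domain fragment enzyme. Also added: annealed dual-labelled DNA beacon duplex, ATP-started. Timing: 1 h reaction at 25 °C, ATP-initiated. Technique: Cy5 fluorescence at 0 and 60 min, beacon hairpin quenching. Evaluation: % inhibition of unwinding. Replication: one well per compound.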

Row | Compound | inhibition
1 | CC1(C)CC(=O)c2c(n(S(=O)(=O)c3ccccc3)c3ccc(NS(=O)(=O)c4ccccc4)cc23)C1 | -3.21%
2 | Cc1ccc(Nc2nnc(SCc3ccccc3)s2)cc1 | -1.63%
3 | CC(C)(C)NC(=O)CSc1nnc(NC(=O)CCc2ccccc2)s1 | -6.73%
4 | Cc1ccc(N2NC(=O)/C(=C/C=C/c3ccco3)C2=O)cc1C | 31.6%
5 | CCOc1ccc(C2C(C#N)=C(N)N(N(C)C)C3=C2C(=O)CCC3)cc1 (stereo not given) | 6.79%
6 | CCOC(=O)c1c(-c2ccccc2)oc2cc(Br)c(O)c(C=O)c12 | 63.8% (active)
7 | Cc1cc(NC(=O)CSc2nnc(Nc3ccccc3F)s2)no1 | -0.95%
8 | CCOc1cc(-c2noc(CCCC(=O)NC3CCCCC3)n2)ccc1OC | -0.34%
9 | Cc1ccc(Nc2nnc(SCC(=O)c3cc4ccccc4o3)s2)cc1C | 13.9%
10 | CCCn1cc(S(=O)(=O)c2ccc(C)cc2)c(=O)c2cc(OCC)ccc21 | -5.21%
11 | O=C(c1cnc(Cl)c(Cl)c1)N1CCN(S(=O)(=O)c2ccc(F)cc2)CC1 | 5.16%
12 | COc1ccc(NC(=S)N2CCC(NC(=O)c3cccc(F)c3)CC2)cc1 | 5.28%
13 | CCOC(=O)c1nnn(-c2nc(OC)nc(N(C)C)n2)c1-c1ccccc1 | 39.7% (active)
14 | Cc1cccc(OCC(=O)NCCCNC(=O)c2ccccn2)c1 | 4.84%
15 | Cc1cccc(NC(=O)NC(=S)NC(=O)c2ccccc2)c1 | 7.16%
16 | Cc1ccc(C)c(-n2c(SCC(=O)O)nc3sc4c(c3c2=O)CCCC4)c1 | 37.1% (active)
17 | O=C(CCc1ccccc1F)N1CCN(c2ccccc2)CC1 | 8.51%
18 | C=CCn1c(=NC(=O)c2cccs2)sc2cc(NC(C)=O)ccc21 | -8.84%
19 | O=C(CCl)NNc1nc(-c2ccccc2)c2cc(Cl)ccc2n1 | 3.47%
20 | COc1nnc(-c2ccc(C)c(S(=O)(=O)N(C)C)c2)c2ccccc12 | -1.73%
21 | C=CCSc1nsc(NC(=O)Nc2cccc(C(C)=O)c2)n1 | -3.05%
22 | Cc1nn(CC(=O)Nc2ccc(F)cc2)c(=O)c2ccccc12 | 17.6%

Row | Compound | inhibition
23 | CCN(CC)C(=O)COc1coc(CN2CCN(Cc3ccccc3)CC2)cc1=O | -0.99%
24 | COc1ccc(C2/C(=C(/O)c3ccccc3)C(=O)C(=O)N2C)c(OC)c1 (stereo not given) | 3.37%
25 | CCOc1ccc(CN2CCNC(=O)C2CC(=O)NCCCC2CCCC2)cc1 (stereo not given) | -18.7%
26 | O=C(CCCN1CCc2[nH]c3ccc(F)cc3c2C1)c1ccc(F)cc1 | -45%
27 | CCSc1nc2sc3c(c2c(=O)n1-c1ccc(C)cc1)CCN(C)C3 | -28.2%
28 | Oc1ccc(C2Nc3cccc4cccc(c34)N2)cc1 | 9.35%
29 | COc1cc(C(=O)Nc2oc(-c3ccccc3)c(-c3ccccc3)c2C#N)cc(OC)c1OC | -0.57%
30 | COc1cc(/C=C2/C(=O)NN(c3ccc(F)cc3)C2=O)cc([N+](=O)[O-])c1O | 15.7%
31 | Oc1oc(-c2ccccc2Br)nc1/C=N/c1ccccn1 | -6.78%
32 | Cc1ccc(C2=N/C(=C\c3ccc(OS(=O)(=O)c4ccc(C)cc4)cc3)C(=O)O2)cc1 | 40.6% (active)
33 | COc1cc(/C=C2/C(=O)NN(c3cccc(Cl)c3)C2=O)cc(Br)c1O | 64.2% (active)
34 | COc1ccc(C(=O)Nc2ccccc2C(=O)NCc2ccco2)cc1 | -9.8%
35 | CCOC(=O)/C=c1\s/c(=C\c2ccc(C#N)cc2)c(=O)n1CC(=O)Nc1cccc(C)c1C | 12.5%
36 | CC(C)CNC(=O)C(=O)Nc1ccc(N(C)C)cc1 | -3.21%
37 | Cc1nc2ccccc2c(=O)n1NC(=O)c1ccc(Cl)c([N+](=O)[O-])c1 | -12.7%
38 | O=C1N/C(=C/c2cccn2-c2ccccc2)C(=O)N1c1cccc(Cl)c1 | 43% (active)
39 | Cc1ccccc1/C=C\c1nc(O)c([N+](=O)[O-])c(=O)[nH]1 | 9.37%
40 | Cc1ccc(/C=C/C(=O)Nc2cc(S(=O)(=O)N3CCCCCC3)ccc2OCC(F)(F)F)o1 | 21.8%
41 | COc1cc(NS(=O)(=O)c2ccc(NC(=S)NC(=O)c3ccccc3)cc2)nc(OC)n1 | 11%
42 | CCSc1nsc(NC(=O)Nc2ccccc2OC)n1 | -3.36%
43 | COC(=O)C1=C(C)N(C(C)c2ccccc2)C(=O)/C1=C\c1ccco1 (stereo not given) | 20.9%
44 | COC(=O)c1cnn2c(C(F)(F)F)cc(-c3ccco3)nc12 | 18.2%

Row | Compound | inhibition
45 | Cc1ccc(C(=O)COC(=O)CCN2C(=O)C3C4CCC(C4)C3C2=O)cc1C (stereo not given) | 19.3%
46 | O=C(CCCN1C(=O)/C(=C\c2ccco2)SC1=S)Nc1cccc2ccccc12 | 40.1% (active)
47 | Cc1cccc(-n2ncc(Cl)c(Cl)c2=O)c1 | 10.4%
48 | Cc1cc2nc3c(=O)n(Cc4ccccc4)c(=O)[nH]c3nc2cc1N | -1.52%
49 | COc1cccc(CNC(=O)c2nnn(CC(=O)Nc3cc(C)ccc3C)c2N)c1 | 8.19%
50 | CCOC(=O)c1ccccc1N1C(=O)C2Sc3[nH]c(=O)sc3C(/C=C/c3ccccc3)C2C1=O (stereo not given) | 37.9% (active)
51 | CC(C)=N/N=C1/NC(=O)C(Cc2ccccc2)S1 (stereo not given) | 12.1%
52 | Cc1ccc(SC(CC(=O)c2ccc(C(C)(C)C)cc2)C(=O)O)cc1 (stereo not given) | 44.4% (active)
53 | CC(=O)N(C)c1ccc(NC(=O)C(F)(F)F)cc1 | -2.62%
54 | O=C(CCCN1C(=O)/C(=C/c2ccco2)SC1=S)Nc1ccccc1 | 34.7%
55 | COc1ccc(C)cc1N(CC(=O)N1CCCC1)S(=O)(=O)c1ccccc1 | 21%
56 | CS/C(=C\C(=O)c1ccco1)Nc1ccccc1Cl | 64.5% (active)
57 | Cc1ccc(-n2nc3c(=O)n(C(C)C(=O)NCc4ccc5c(c4)OCO5)nc(C)c3c2C)cc1 (stereo not given) | 4.33%
58 | O=C(Nc1ccc(N2CCOCC2)cc1)c1ccc(-c2ccccc2[N+](=O)[O-])o1 | -10.2%
59 | COc1ccc(CNS(=O)(=O)c2ccc(NC(=O)N3CCCCC3)cc2)cc1 | -6.52%
60 | CCOC(=O)c1c(-c2ccccc2)oc2cc(Br)c(O)cc12 | -8.03%
61 | Cc1ccc2nc(N3C(=O)C(O)=C(C(=O)c4ccco4)C3c3cccc(O)c3)sc2c1 (stereo not given) | 25.4%
62 | Cc1ccccc1Nc1nnc(SCC(=O)c2cc3ccccc3o2)s1 | 47.4% (active)
63 | COc1ccccc1-n1c(SCC(=O)O)nc2sc3c(c2c1=O)CCC3 | 5.31%
64 | Cc1ccc(Nc2c3c(nc4ccccc24)CCC3)cc1 | -35.6%
65 | Brc1ccccc1C1Nc2cccc3cccc(c23)N1 | 53.8% (active)
